Assay [1] has as its target T1, P2Y purinoceptor 1 (Homo sapiens, UniProt P47900). As to the kind of experiment: Antagonist activity at human P2Y1 receptor in HEK293 cells assessed as intracellular calcium level by FLIPR. It counts as functional, cell-based. (Calcium assays in cells follow changes in intracellular calcium, usually with a dye or a luminescent sensor.)
Assay [2] deals with T1, P2Y purinoceptor 1. Put plainly: Displacement of [33P]2-Mes-ADP from human recombinant P2Y1 receptor expressed in human U20S cells. Format: cell-based, U2OS. The procedure, abridged:
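Membranes from BacMam-transduced U2OS cells expressing human P2Y1, [33P]-2-MeS-ADP radioligand, 0.5 mg WGA-SPA beads. Buffer: 15 mM Hepes, 145 mM NaCl, 0.1 mM MgCl2, 5 mM EDTA, 5 mM KCl. Test compound at various concentrations or DMSO vehicle. Incubated 1 h at room temperature to completion, centrifuged at 2000g, then counted.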

Assay [3] relates to Platelet. Put plainly: Inhibition of ADP-induced human platelet aggregation. Format: functional, cell-based. The procedure, abridged:
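Washed human platelets preincubated with compound for 5 min, then challenged with 10 µM ADP; aggregation followed by light transmittance aggregometry; IC50 reported.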

pIC50, pKi: −log10 of the molar value. Some results are limits rather than exact numbers.

T1 sequence (P47900 whole entry): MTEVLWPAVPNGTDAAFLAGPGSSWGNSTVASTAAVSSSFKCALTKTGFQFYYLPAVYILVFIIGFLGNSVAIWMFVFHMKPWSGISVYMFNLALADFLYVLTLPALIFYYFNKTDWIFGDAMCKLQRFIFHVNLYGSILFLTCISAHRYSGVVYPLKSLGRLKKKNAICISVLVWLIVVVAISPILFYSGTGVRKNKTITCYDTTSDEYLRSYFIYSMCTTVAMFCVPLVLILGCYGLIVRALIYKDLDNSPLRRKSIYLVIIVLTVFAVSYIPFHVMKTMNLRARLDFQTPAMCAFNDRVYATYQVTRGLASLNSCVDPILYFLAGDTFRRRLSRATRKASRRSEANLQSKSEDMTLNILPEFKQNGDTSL

By pIC50 is commonly meant the negative decadic logarithm of the IC50, by convention in mol/L. One may read the pKi as −log10 of the Ki, conventionally taken in molar units. With `CC[C@@H]1[C@@H](C)[C@H](Nc2ccccc2)c2ccccc2N1C(=O)c1ccc([N+](=O)[O-])cc1`, the pIC50 in assay [1] is 5.80. Further, in assay [2], the pKi is 6.30.
For `CC[C@@H]1[C@@H](C)[C@H](N(C)c2ccccc2)c2ccccc2N1C(=O)c1ccc(OC)cc1`, in assay [1], the pIC50 is under 4.60.
Consider `CC[C@@H]1[C@@H](C)[C@H](Nc2ccccc2)c2ccccc2N1C(=O)c1ccc(Br)cc1`, for which the pIC50 in assay [1] is 6.10. Further, the pKi in assay [2] was 7.00.
As for `CC[C@@H]1[C@@H](C)[C@H](Nc2ccccc2)c2ccccc2N1C(=O)Nc1ccccc1Cl`, in assay [1], the pIC50 was under 4.60.
Consider `CC[C@@H]1[C@@H](C)[C@H](Nc2ccccc2)c2ccccc2N1C(=O)Nc1cccc(Cl)c1`, for which the pIC50 in assay [1] was 6.00. Moreover, in assay [2], the pKi is 6.52.
Taken in the same sequence, the figures for `CC[C@@H]1[C@@H](C)[C@H](Nc2ccccc2)c2ccccc2N1C(=O)Nc1ccccc1` were 5.80 and 6.40.
On the same counts, the results for `CC[C@@H]1[C@@H](C)[C@H](Nc2ccccc2)c2ccccc2N1C(=O)Nc1cc(OC)cc(OC)c1` are 6.10 and 6.70.
Take `CC[C@@H]1[C@@H](C)[C@H](Nc2ccccc2)c2ccccc2N1C(=O)c1cccc(OC(F)(F)F)c1`: the pIC50 in assay [1] is under 4.60.
Regarding `CC[C@@H]1[C@@H](C)[C@H](Nc2ccccc2)c2ccccc2N1C(=O)c1ccc(Cl)cc1`, the pIC50 in assay [1] is 5.89. Besides, in assay [2], the pKi is 6.40.
On the same counts, the results for `CC[C@@H]1[C@@H](C)[C@H](Nc2ccccc2)c2ccccc2N1C(=O)Nc1ccc(Cl)cc1` are 5.70 and 6.52.
On to `CC[C@@H]1[C@@H](C)[C@H](Nc2ccccc2)c2ccccc2N1C(=O)Nc1ccc(OC)cc1`, for which the pIC50 in assay [1] was 5.22.
For the compound `CC[C@@H]1[C@@H](C)[C@H](Nc2ccccc2)c2ccccc2N1C(=O)Nc1cccc(Br)c1`, the pIC50 in assay [1] is 6.00. Also, in assay [2], the pKi is 7.00.
Take `CC[C@@H]1C[C@@H](Nc2ccccc2)c2ccccc2N1C(=O)c1ccc(OC)cc1`: the pIC50 in assay [1] was under 4.60.
The same measure, in the same setting: as for `COc1ccc(C(=O)N2C[C@@H](C)[C@H](Nc3ccccc3)c3ccccc32)cc1`, the figure is 5.00.
On to `COc1ccc(C(=O)N2CC[C@H](Nc3ccccc3)c3ccccc32)cc1`, for which, in assay [1], the pIC50 was under 4.60.
On the same count and under the same terms, as for `CC[C@H]1[C@H](C)[C@@H](Nc2ccccc2)c2ccccc2N1C(=O)Nc1cc(Cl)cc(Cl)c1`, the figure is under 4.60; as for `CC[C@@H]1[C@@H](C)[C@H](Nc2ccccc2)c2ccccc2N1C(=O)c1ccccc1`, 4.60.
`CC[C@@H]1C[C@H](Nc2ccccc2)c2ccccc2N1C(=O)c1ccc(OC)cc1`: the pIC50 in assay [1] is 5.49. The pKi in assay [2] was 6.10.
Consider `CC[C@@H]1[C@@H](C)[C@H](Nc2ccccc2)c2ccccc2N1C(=O)c1ccc(OC)cc1`, for which the pIC50 in assay [1] is 6.10. The pKi in assay [2] is 6.40.
For the compound `CC[C@@H]1[C@@H](C)[C@H](Nc2ccccc2)c2ccccc2N1C(=O)c1ccc(OC(F)(F)F)cc1`, the pIC50 in assay [1] is 6.00. Further, the negative logarithm of the Ki (pKi) in assay [2] is 7.00.
Taken in the same sequence, the figures for `CC[C@@H]1[C@@H](C)[C@H](Nc2ccccc2)c2ccccc2N1C(=O)Nc1cccc(OC)c1` were 5.80 and 6.30.
In the case of `CC[C@@H]1[C@@H](C)[C@H](Nc2ccccc2)c2ccccc2N1C(=O)Nc1cc(Cl)cc(Cl)c1` (stereo in doubt; 6i), in assay [1], the pIC50 was 6.22. Besides, in assay [2], the pKi was 7.15.
Turning to `CC[C@@H]1[C@@H](C)[C@H](Nc2ccccc2)c2ccccc2N1C(=O)Nc1cc(Cl)cc(Cl)c1` (stereo in doubt; 16), the results for the negative-log IC50 (pIC50) in assay [1] (hek293) and in assay [3] were 6.22 and 6.30, respectively. The pKi in assay [2] (u2os) is 7.15.

Values taken from ChEMBL document CHEMBL1152131, “Tetrahydro-4-quinolinamines identified as novel P2Y(1) receptor antagonists” (Bioorg Med Chem Lett, 2008).
